According to ChEMBL document CHEMBL1165909, “Analgesic, anti-pyretic and DNA cleavage studies of novel pyrimidine derivatives of coumarin moiety” (Eur J Med Chem, 2010):
Calls of active or inactive are those of the source. The calls are words filed in the database; no cut-off is given here.

Key:
Rattus norvegicus [1] = assay: Analgesic activity in albino Wistar rat assessed as reaction time required for tail flicking at 25 mg/kg, po after 90 mins by tail-flick method (reference value: 3.87 +/- 0.355 sec); assay type: functional
Rattus norvegicus [2] = assay: Analgesic activity in albino Wistar rat assessed as reaction time required for tail flicking at 25 mg/kg, po after 30 mins by tail-flick method (reference value: 3.97 +/- 0.287 sec); assay type: functional
Rattus norvegicus [3] = assay: Antipyretic activity against brewer's yeast-induced hyperthermia in albino Wistar rat assessed as change in rectal temperature at 100 mg/kg, po after 5 hrs (reference value: 34.36 +/- 0.14 degC); assay type: functional
Rattus norvegicus [4] = assay: Acute toxicity in albino Wistar rat assessed as convulsion at up to 3 g/kg, po after 24 hrs; assay type: organism-based; conditions: in vivo, 3000 mg/kg
Summary of the method: (§1)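 Albino rats of either sex, groups of six, dosed from 100 up to 3000 mg kg^-1 body weight. Watched continuously for 8 h for signs such as altered motor activity, ataxia, tremors, convulsions, sedation and lacrimation. Killed at 24 h; stomach, intestine and liver inspected under magnifying lenses for ulcer-haemorrhagic spots.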

Rattus norvegicus [5] = assay: Analgesic activity in albino Wistar rat assessed as reaction time required for tail flicking at 25 mg/kg, po after 60 mins by tail-flick method (reference value: 4 +/- 0.360 sec); assay type: functional
Rattus norvegicus [6] = assay: Antipyretic activity against brewer's yeast-induced hyperthermia in albino Wistar rat assessed as change in rectal temperature at 100 mg/kg, po after 6 hrs (reference value: 33.44 +/- 0.18 degC); assay type: functional
Rattus norvegicus [7] = assay: Acute toxicity in albino Wistar rat assessed as tremors at up to 3 g/kg, po after 24 hrs; assay type: organism-based; conditions: in vivo, 3000 mg/kg; summary of the method: as §1
Rattus norvegicus [8] = assay: Acute toxicity in albino Wistar rat assessed as ulceration at up to 3 g/kg, po after 24 hrs; assay type: organism-based; conditions: in vivo, 3000 mg/kg; summary of the method: as §1
Rattus norvegicus [9] = assay: Acute toxicity in albino Wistar rat assessed as stomach ulcerhaemorrhagic spots at up to 3 g/kg, po after 24 hrs; assay type: organism-based; conditions: in vivo, 3000 mg/kg; summary of the method: as §1
Rattus norvegicus [10] = assay: Acute toxicity in albino Wistar rat assessed as mortality at up to 3 g/kg, po after 24 hrs; assay type: organism-based; conditions: in vivo, 3000 mg/kg; summary of the method: as §1
Rattus norvegicus [11] = assay: Acute toxicity in albino Wistar rat assessed as intestine ulcerhaemorrhagic spots at up to 3 g/kg, po after 24 hrs; assay type: organism-based; conditions: in vivo, 3000 mg/kg; summary of the method: as §1
Rattus norvegicus [12] = assay: Acute toxicity in albino Wistar rat assessed as sedation at up to 3 g/kg, po after 24 hrs; assay type: organism-based; conditions: in vivo, 3000 mg/kg; summary of the method: as §1
Rattus norvegicus [13] = assay: Antipyretic activity against brewer's yeast-induced hyperthermia in albino Wistar rat assessed as change in rectal temperature at 100 mg/kg, po after 1 hr (reference value: 33.78 +/- 0.18 degC); assay type: functional
Rattus norvegicus [14] = assay: Acute toxicity in albino Wistar rat assessed as haemorrhagic spots at up to 3 g/kg, po after 24 hrs; assay type: organism-based; conditions: in vivo, 3000 mg/kg; summary of the method: as §1
Rattus norvegicus [15] = assay: Antipyretic activity against brewer's yeast-induced hyperthermia in albino Wistar rat assessed as change in rectal temperature at 100 mg/kg, po after 3 hrs (reference value: 32.80 +/- 0.09 degC); assay type: functional
Nucleic Acid = assay: Induction of Escherichia coli DNA cleavage at 25 mg after 24 hrs by agarose gel electrophoresis method; assay type: nucleic-acid assay
Summary of the method: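 E. coli grown in nutrient broth 24 h at 37 °C. Genomic DNA isolated by SDS lysis, phenol (55 °C, 10 min), chloroform:isoamyl alcohol extraction and ethanol precipitation, dissolved in TAE. Compounds at 1 mg/ml in DMF added to DNA, incubated 2 h at 37 °C. Run on agarose gel at 50 V about 30 min, stained with ethidium bromide, bands compared with DNA marker.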

| SMILES | Time (Rattus norvegicus [1]) [s] | Time (Rattus norvegicus [2]) [s] | T (Rattus norvegicus [3]) [°C] | Activity (Rattus norvegicus [4]) | Time (Rattus norvegicus [5]) [s] | T (Rattus norvegicus [6]) [°C] | Activity (Rattus norvegicus [7]) | Activity (Rattus norvegicus [8]) | Activity (Rattus norvegicus [9]) | Activity (Rattus norvegicus [10]) | Activity (Rattus norvegicus [11]) | Activity (Rattus norvegicus [12]) | T (Rattus norvegicus [13]) [°C] | Activity (Rattus norvegicus [14]) | T (Rattus norvegicus [15]) [°C] | Activity (Nucleic Acid) |
| --- | --- | --- | --- | --- | --- | --- | --- | --- | --- | --- | --- | --- | --- | --- | --- | --- |
| Nc1nc(-c2ccccc2)cc(-c2ccc(OCc3cc(=O)oc4ccc5ccccc5c34)cc2)n1 | 8 | 4 | 32.22 | Non-toxic | 7.25 | 31.88 | Non-toxic | Non-toxic | Non-toxic | Non-toxic | Non-toxic | Non-toxic | 32.8 | Non-toxic | 31.84 | – |
| Cc1ccc2c(COc3ccc(-c4cc(-c5ccccc5)nc(N)n4)cc3)cc(=O)oc2c1 | 7.5 | 5.1 | 33.8 | Non-toxic | 6.75 | 32.8 | Non-toxic | Non-toxic | Non-toxic | Non-toxic | Non-toxic | Non-toxic | 32.74 | Non-toxic | 32.6 | Active |
| O=c1cc(COc2ccc(-c3cc(-c4ccccc4)nc(S)n3)cc2)c2cc(Cl)ccc2o1 | 8.5 | 5.1 | 32.84 | Non-toxic | 7.54 | 32.84 | Non-toxic | Non-toxic | Non-toxic | Non-toxic | Non-toxic | Non-toxic | 32.5 | Non-toxic | 32.61 | – |
| Cc1ccc2c(COc3ccc(-c4cc(-c5ccccc5)nc(S)n4)cc3)cc(=O)oc2c1 | 7.5 | 4.5 | 32.9 | Non-toxic | 7.25 | 31.82 | Non-toxic | Non-toxic | Non-toxic | Non-toxic | Non-toxic | Non-toxic | 32.81 | Non-toxic | 32.66 | Active |
| O=c1cc(COc2ccc(-c3cc(-c4ccccc4)nc(O)n3)cc2)c2cc(Cl)ccc2o1 | 4.25 | 4.02 | 33.28 | Non-toxic | 4.04 | 32.61 | Non-toxic | Non-toxic | Non-toxic | Non-toxic | Non-toxic | Non-toxic | 33.18 | Non-toxic | 32.64 | Active |
| O=c1cc(COc2ccc(-c3cc(-c4ccccc4)nc(S)n3)cc2)c2ccc3ccccc3c2o1 | 6.25 | 4.52 | 33.09 | Non-toxic | 5.25 | 32.5 | Non-toxic | Non-toxic | Non-toxic | Non-toxic | Non-toxic | Non-toxic | 33.01 | Non-toxic | 32 | Active |
| O=c1cc(COc2ccc(-c3cc(-c4ccccc4)nc(O)n3)cc2)c2c(ccc3ccccc32)o1 | 8.87 | 5 | 32.82 | Non-toxic | 8.25 | 32.68 | Non-toxic | Non-toxic | Non-toxic | Non-toxic | Non-toxic | Non-toxic | 32.22 | Non-toxic | 32.72 | Active |
| Cc1ccc2oc(=O)cc(COc3ccc(-c4cc(-c5ccccc5)nc(N)n4)cc3)c2c1 | 7.25 | 4.75 | 33.3 | Non-toxic | 6.75 | 33 | Non-toxic | Non-toxic | Non-toxic | Non-toxic | Non-toxic | Non-toxic | 32.66 | Non-toxic | 31.68 | – |
| O=c1cc(COc2ccc(-c3cc(-c4ccccc4)nc(O)n3)cc2)c2ccc3ccccc3c2o1 | 7.25 | 4.75 | 33.44 | Non-toxic | 6.25 | 32.74 | Non-toxic | Non-toxic | Non-toxic | Non-toxic | Non-toxic | Non-toxic | 32.25 | Non-toxic | 32.68 | Active |
| O=c1cc(COc2ccc(-c3cc(-c4ccccc4)nc(S)n3)cc2)c2c(ccc3ccccc32)o1 | – | 4.25 | 33.01 | Non-toxic | 4.5 | 32.66 | Non-toxic | Non-toxic | Non-toxic | Non-toxic | Non-toxic | Non-toxic | 32.92 | Non-toxic | 31.98 | Active |
| Cc1ccc2c(COc3ccc(-c4cc(-c5ccccc5)nc(O)n4)cc3)cc(=O)oc2c1 | 7.75 | 4.5 | 33.1 | Non-toxic | 6.25 | 32.4 | Non-toxic | Non-toxic | Non-toxic | Non-toxic | Non-toxic | Non-toxic | 32.4 | Non-toxic | 32.84 | Active |
| Nc1nc(-c2ccccc2)cc(-c2ccc(OCc3cc(=O)oc4c3ccc3ccccc34)cc2)n1 | 5 | 4.04 | 32.51 | Non-toxic | 4.75 | 32.09 | Non-toxic | Non-toxic | Non-toxic | Non-toxic | Non-toxic | Non-toxic | 32.68 | Non-toxic | 31.4 | – |
| Nc1nc(-c2ccccc2)cc(-c2ccc(OCc3cc(=O)oc4ccc(Cl)cc34)cc2)n1 | 7.1 | 5.02 | 32.09 | Non-toxic | 7 | 32.54 | Non-toxic | Non-toxic | Non-toxic | Non-toxic | Non-toxic | Non-toxic | 32.74 | Non-toxic | 32.45 | – |
| Cc1ccc2oc(=O)cc(COc3ccc(-c4cc(-c5ccccc5)nc(S)n4)cc3)c2c1 | 7.45 | 4.5 | 32.8 | Non-toxic | 6.5 | 31.98 | Non-toxic | Non-toxic | Non-toxic | Non-toxic | Non-toxic | Non-toxic | 32.55 | Non-toxic | 32.77 | – |
| Cc1c(N(C)CS(=O)(=O)[O-])c(=O)n(-c2ccccc2)n1C.[Na+] [DIPYRONE SODIUM] | 9.02 | 5.77 | – | – | 8.76 | – | – | – | – | – | – | – | – | – | – | – |
